From ChEMBL document CHEMBL1121437, “Structure--antitubulin activity relationship in steganacin congeners and analogues. Inhibition of tubulin polymerization in vitro by (+/-)-isodeoxypodophyllotoxin” (J Med Chem, 1980)

Tests used:
Tubulin [1] = biological target: T1, Tubulin (Sus scrofa, UniProt P02554+P02550); assay: Binding affinity against tubulin using [3H]colchicine as radioligand; type: protein assay
Tubulin (Sus scrofa) = Tubulin (Sus scrofa) (UniProt P02554+P02550); assay: (§1) Tested for the inhibition of polymerization rate of tubulin microtubule assembly.; type: functional
Tubulin (Sus scrofa), sequence (P02550 whole entry, looked up): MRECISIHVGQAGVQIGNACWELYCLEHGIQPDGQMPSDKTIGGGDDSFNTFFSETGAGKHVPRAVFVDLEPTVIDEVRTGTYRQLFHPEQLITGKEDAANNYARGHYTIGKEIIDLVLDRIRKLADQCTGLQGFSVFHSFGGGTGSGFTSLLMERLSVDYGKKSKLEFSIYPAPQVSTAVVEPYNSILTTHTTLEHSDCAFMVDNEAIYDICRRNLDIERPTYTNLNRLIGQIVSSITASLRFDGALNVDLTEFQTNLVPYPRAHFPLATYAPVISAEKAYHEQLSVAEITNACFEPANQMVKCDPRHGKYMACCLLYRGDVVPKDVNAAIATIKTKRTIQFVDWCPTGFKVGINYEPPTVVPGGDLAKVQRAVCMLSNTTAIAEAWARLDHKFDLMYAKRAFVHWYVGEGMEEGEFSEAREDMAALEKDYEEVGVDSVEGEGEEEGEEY
Tubulin (Sus scrofa), sequence (P02554 whole entry, looked up): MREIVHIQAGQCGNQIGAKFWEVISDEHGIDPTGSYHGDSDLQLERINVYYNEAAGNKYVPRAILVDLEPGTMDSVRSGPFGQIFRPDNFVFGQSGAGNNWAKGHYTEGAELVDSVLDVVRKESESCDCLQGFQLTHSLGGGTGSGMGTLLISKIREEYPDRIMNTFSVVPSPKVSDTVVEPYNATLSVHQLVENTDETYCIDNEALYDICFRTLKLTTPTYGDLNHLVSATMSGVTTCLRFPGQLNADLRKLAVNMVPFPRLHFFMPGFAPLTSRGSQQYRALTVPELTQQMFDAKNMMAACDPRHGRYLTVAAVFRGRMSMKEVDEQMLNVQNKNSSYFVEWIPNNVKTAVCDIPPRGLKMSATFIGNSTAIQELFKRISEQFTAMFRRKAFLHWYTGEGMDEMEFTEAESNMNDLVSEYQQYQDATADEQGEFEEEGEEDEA
Procedure, shortened: (§2)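 Porcine brain tubulin (three cycles, ca. 1 mg/mL, 15% MAPs) in 0.1 M MES, 0.5 mM MgCl2, 1 mM EGTA, 1 mM GTP, pH 6.6. Compound (from 10^-2 M DMSO stock) preincubated with tubulin 1 h at 37 °C, cooled to 4 °C for 30 min, then warmed to 37 °C. Turbidity followed at 350 nm. I50 = concentration halving maximum polymerization rate.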

Tubulin [2] = biological target: T1, Tubulin; assay: as §1; type: functional; procedure, shortened: as §2
Tubulin [3] = biological target: T1, Tubulin; assay: Binding affinity against tubulin usingf [3H]-colchicine as radioligand; type: protein assay

SMILES | Ki (Tubulin [1]) | I20 (Tubulin (Sus scrofa)) | I50 (Tubulin [2]) | I30 (Tubulin (Sus scrofa)) | Ki (Tubulin [3])
COc1cc2c(c(OC)c1OC)-c1cc3c(cc1C[C@@H]1COC(=O)[C@H]1C2)OCO3 | 100 µM | 70 µM | 60 µM | – | –
COc1cc2c(c(OC)c1OC)-c1cc3c(cc1C[C@@H]1COC(=O)[C@@H]1C2)OCO3 | 32 µM | – | 5 µM | 700 µM | –
COc1cc2c(c(OC)c1OC)-c1cc3c(cc1C(=O)[C@@H]1COC(=O)[C@H]1C2)OCO3 (stereo in doubt; 12) | – | – | 450 µM | – | –
COc1cc2c(c(OC)c1OC)-c1cc3c(cc1C(=O)[C@@H]1COC(=O)[C@H]1C2)OCO3 (stereo in doubt; 9) | – | – | 110 µM | – | […]
COc1cc2c(c(OC)c1OC)-c1cc3c(cc1C(=O)[C@@H]1COC(=O)[C@H]1C2)OCO3 (stereo in doubt; 17) | – | – | 162 µM | – | –
COc1cc2c(c(OC)c1OC)-c1cc3c(cc1C(=O)[C@@H]1COC(=O)[C@H]1C2)OCO3 (stereo in doubt; 13) | – | – | 375 µM | – | –
COc1cc2c(c(OC)c1OC)-c1cc3c(cc1C(=O)[C@@H]1COC(=O)[C@H]1C2)OCO3 (stereo in doubt; 5) | 178 µM | – | 125 µM | – | –
COc1cc2c(c(OC)c1OC)-c1cc3c(cc1[C@@H](OC(C)=O)C1COC(=O)[C@H]1C2)OCO3 (stereo partly drawn) [STEGANACIN] | 10.5 µM | – | 3.5 µM | – | –
COc1cc(CC2CCOC2=O)c(-c2cc3c(cc2CO)OCO3)c(OC)c1OC (stereo not drawn) | 185 µM | – | – | – | –
COc1cc([C@@H]2c3cc4c(cc3CC3COC(=O)[C@@H]32)OCO4)cc(OC)c1OC (mixture of isomers) | 201 µM | – | 2.1 µM | – | –
